Data taken from ChEMBL document CHEMBL1130383, “Anesthetic activity of novel water-soluble 2 beta-morpholinyl steroids and their modulatory effects at GABAA receptors” (J Med Chem, 1997).

Assays:
[1] = biological target: GABA-A receptor; anion channel; assay: The concentration required to inhibit 50% of binding of [35S]TBPS to Gamma-aminobutyric acid A receptor to rat whole brain membranes.; format: cell membranes
Mus musculus = assay: Hypnotic dose was determined by observing loss of righting reflex for a minimum period of 30 sec in 50% of treated mice after i.v. administration.; format: functional
How it was run: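 Male CFLP mice (25–35 g), tested in the light period. Groups of eight received an i.v. lateral tail vein injection over 10 s (10 mL kg-1) on a μmol/kg dose series, e.g. 2–16, with extra doses added. Vehicle was saline for amine salts; standards were in HPCD/saline, emulsion or saline. HD50 with 95% confidence limits was obtained by probit analysis of the fraction showing LRR ≥30 s.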

SMILES	IC50 [1]	HD50 (Mus musculus)
CCC[C@H]1CN([C@H]2C[C@@]3(C)[C@@H](CC[C@H]4[C@@H]5CC[C@H](C(C)=O)[C@@]5(C)CC(=O)[C@@H]43)C[C@@H]2O)CCO1	948 nM	10.8 µM/kg
CC(=O)SCC(=O)[C@H]1CC[C@H]2[C@@H]3CC[C@H]4C[C@H](O)[C@@H](N5CCOCC5)C[C@]4(C)[C@H]3CC[C@]12C	235 nM	33.8 µM/kg
CC(=O)[C@H]1CC[C@H]2[C@@H]3CC[C@H]4C[C@H](O)[C@@H](N5C[C@@H](C)O[C@@H](C)C5)C[C@]4(C)[C@H]3CC[C@]12C	–	26 µM/kg
C[C@]12C[C@H](N3CCOCC3)[C@@H](O)C[C@@H]1CC[C@@H]1[C@@H]2CC[C@]2(C)[C@@H](C(=O)CBr)CC[C@@H]12	148 nM	22.8 µM/kg
CC(=O)[C@H]1CC[C@H]2[C@@H]3CC[C@H]4C[C@H](O)[C@@H](N5CCSCC5)C[C@]4(C)[C@H]3CC[C@]12C	–	40.5 µM/kg
C[C@]12C[C@H](N3CCOCC3)[C@@H](O)C[C@@H]1CC[C@H]1[C@@H]3CC[C@H](C(=O)CO)[C@@]3(C)CC(=O)[C@@H]12	1160 nM	198.2 µM/kg
CCCCC1(CCCC)CN([C@H]2C[C@@]3(C)[C@@H](CC[C@H]4[C@@H]5CC[C@H](C(C)=O)[C@@]5(C)CC(=O)[C@@H]43)C[C@@H]2O)CCO1	53 nM	31.1 µM/kg
CC1(C)CN([C@H]2C[C@@]3(C)[C@@H](CC[C@H]4[C@@H]5CC[C@H](C(=O)CSC#N)[C@@]5(C)CC(=O)[C@@H]43)C[C@@H]2O)CCO1	316 nM	10 µM/kg
CC(=O)[C@H]1CC[C@H]2[C@@H]3CC[C@H]4C[C@H](O)[C@@H](N5CCSCC5)C[C@]4(C)[C@H]3C(=O)C[C@]12C	1390 nM	20 µM/kg
CC[C@H]1CN([C@H]2C[C@@]3(C)[C@@H](CC[C@@H]4[C@@H]3CC[C@]3(C)[C@@H](C(C)=O)CC[C@@H]43)C[C@@H]2O)CCO1	–	22.7 µM/kg
CCO[C@H]1C[C@@]2(C)[C@@H](CC[C@@H]3[C@@H]2[C@H](N(C)C)C[C@]2(C)[C@@H](C(C)=O)CC[C@@H]32)C[C@@H]1O [MINAXOLONE]	–	7.3 µM/kg

The next lines start with results.

IC50 [1]	SMILES	HD50 (Mus musculus)
424 nM	CC(=O)[C@H]1CC[C@H]2[C@@H]3CC[C@H]4C[C@H](O)[C@@H](N5CCO[C@@H](C)C5)C[C@]4(C)[C@H]3CC[C@]12C	29 µM/kg
910 nM	CC[C@@H]1CN([C@H]2C[C@@]3(C)[C@@H](CC[C@@H]4[C@@H]3CC[C@]3(C)[C@@H](C(C)=O)CC[C@@H]43)C[C@@H]2O)CCO1	11.2 µM/kg
1490 nM	CC[C@H]1CN([C@H]2C[C@@]3(C)[C@@H](CC[C@H]4[C@@H]5CC[C@H](C(C)=O)[C@@]5(C)CC(=O)[C@@H]43)C[C@@H]2O)CCO1	15.1 µM/kg
127 nM	CC(=O)[C@H]1CC[C@H]2[C@@H]3CC[C@H]4C[C@H](O)[C@@H](N5CC(C)(C)OC(C)(C)C5)C[C@]4(C)[C@H]3C(=O)C[C@]12C	8.3 µM/kg
2170 nM	CC1(C)CN([C@H]2C[C@@]3(C)[C@@H](CC[C@H]4[C@@H]5CC[C@H](C(=O)CN=[N+]=[N-])[C@@]5(C)CC(=O)[C@@H]43)C[C@@H]2O)CCO1	10.7 µM/kg
100 nM	CC(=O)[C@H]1CC[C@H]2[C@@H]3CC[C@H]4C[C@H](O)[C@@H](N5CCO[C@@H](Cc6ccccc6)C5)C[C@]4(C)[C@H]3C(=O)C[C@]12C	12.8 µM/kg
